Results: ChEMBL document CHEMBL3779892, “Increasing the binding affinity of VEGFR-2 inhibitors by extending their hydrophobic interaction with the active site: Design, synthesis and biological evaluation of 1-substituted-4-(4-methoxybenzyl)phthalazine derivatives” (Eur J Med Chem, 2016)

Tests used:
Assay type in all cases: functional
[1] = test system: T47D; assay: Growth inhibition of human T47D cells at 10 uM after 48 hrs by sulforhodamine B assay; settings: read-out: GI
Outline: (§1)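 NCI-60 panel, adherent cells grown in RPMI 1640 with 5% FBS and 2 mM L-glutamine, plated at 5000–40,000 cells/well and preincubated 24 h at 37 °C, 5% CO2. 10 µM final compound from DMSO stock, triplicate wells, 48 h. Fixed with cold TCA (10% final, 60 min, 4 °C) and stained with 0.4% SRB. Absorbance read at 515 nm; growth calculated against time-zero and control wells.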

[2] = test system: MDA-MB-231; assay: Growth inhibition of human MDA-MB-231 cells at 10 uM after 48 hrs by sulforhodamine B assay; settings: MDA-MB-231, 48 h, read-out: GI
Outline: (§2)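 Run at NCI on the 60-line panel. Cells grown in RPMI 1640 with 5% FBS and 2 mM L-glutamine, plated at 5000–40,000 cells/well by doubling time, and held 24 h at 37 °C before dosing. Drug (DMSO stock) given at a single final 10 µM in triplicate wells for 48 h. Adherent cells fixed with cold TCA (10% final), suspension cells with 16% TCA. SRB stain read at 515 nm. Percent growth from Tz, C and Ti.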

[3] = test system: K562; assay: Growth inhibition of human K562 cells at 10 uM after 48 hrs by sulforhodamine B assay; settings: K562, 48 h, read-out: GI; outline: as §2
[4] = Growth inhibition of human RPMI8226 cells at 10 uM after 48 hrs by sulforhodamine B assay; settings: RPMI-8226, 48 h, read-out: GI; outline: as §2
[5] = test system: SR; assay: Growth inhibition of human SR cells at 10 uM after 48 hrs by sulforhodamine B assay; settings: read-out: GI
Outline: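 NCI-60 screen. Cells were grown in RPMI 1640 with 5% FBS and 2 mM L-glutamine, plated at 5000–40,000 cells/well and held 24 h at 37 °C, 5% CO2. Single 10 µM final dose from DMSO stock, triplicate wells, 48 h. Settled cells were fixed with 80% TCA (16% final) and stained with 0.4% SRB. Dye was solubilized in 10 mM Tris and read at 515 nm. Growth was calculated against time-zero and untreated wells.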

[6] = Growth inhibition of human HOP92 cells at 10 uM after 48 hrs by sulforhodamine B assay; settings: HOP-92, 48 h, read-out: GI; outline: as §2
[7] = test system: NCI-H23; assay: Growth inhibition of human NCI-H23 cells at 10 uM after 48 hrs by sulforhodamine B assay; settings: NCI-H23, 48 h, read-out: GI; outline: as §2
[8] = test system: NCI-H322M; assay: Growth inhibition of human NCI-H322M cells at 10 uM after 48 hrs by sulforhodamine B assay; settings: read-out: GI; outline: as §2
[9] = Growth inhibition of human COLO205 cells at 10 uM after 48 hrs by sulforhodamine B assay; settings: COLO 205, 48 h, read-out: GI; outline: as §2
[10] = Growth inhibition of human HCC2998 cells at 10 uM after 48 hrs by sulforhodamine B assay; settings: HCC 2998, 48 h, read-out: GI; outline: as §2
[11] = Growth inhibition of human HCT116 cells at 10 uM after 48 hrs by sulforhodamine B assay; settings: HCT-116, 48 h, read-out: GI; outline: as §2
[12] = test system: HT-29; assay: Growth inhibition of human HT-29 cells at 10 uM after 48 hrs by sulforhodamine B assay; settings: HT-29, 48 h, read-out: GI; outline: as §2
[13] = Growth inhibition of human SF268 cells at 10 uM after 48 hrs by sulforhodamine B assay; settings: SF-268, 48 h, read-out: GI; outline: as §2
[14] = Growth inhibition of human SF295 cells at 10 uM after 48 hrs by sulforhodamine B assay; settings: SF-295, 48 h, read-out: GI; outline: as §2
[15] = Growth inhibition of human SF539 cells at 10 uM after 48 hrs by sulforhodamine B assay; settings: SF-539, 48 h, read-out: GI; outline: as §2
[16] = Growth inhibition of human SNB19 cells at 10 uM after 48 hrs by sulforhodamine B assay; settings: SNB-19, 48 h, read-out: GI; outline: as §2
[17] = Growth inhibition of human SNB75 cells at 10 uM after 48 hrs by sulforhodamine B assay; settings: SNB-75, 48 h, read-out: GI; outline: as §2
[18] = test system: U-251; assay: Growth inhibition of human U251 cells at 10 uM after 48 hrs by sulforhodamine B assay; settings: U-251, 48 h, read-out: GI; outline: as §1
[19] = test system: MDA-MB-435; assay: Growth inhibition of human MDA-MB-435 cells at 10 uM after 48 hrs by sulforhodamine B assay; settings: MDA-MB-435, 48 h, read-out: GI; outline: as §2
[20] = test system: SK-MEL-28; assay: Growth inhibition of human SK-MEL-28 cells at 10 uM after 48 hrs by sulforhodamine B assay; settings: SK-MEL-28, 48 h, read-out: GI; outline: as §2
[21] = test system: SK-MEL-5; assay: Growth inhibition of human SK-MEL-5 cells at 10 uM after 48 hrs by sulforhodamine B assay; settings: SK-MEL-5, 48 h, read-out: GI; outline: as §2
[22] = Growth inhibition of human UACC257 cells at 10 uM after 48 hrs by sulforhodamine B assay; settings: UACC-257, 48 h, read-out: GI; outline: as §1
[23] = Growth inhibition of human IGROV1 cells at 10 uM after 48 hrs by sulforhodamine B assay; settings: IGROV-1, 48 h, read-out: GI; outline: as §2
[24] = Growth inhibition of human OVCAR4 cells at 10 uM after 48 hrs by sulforhodamine B assay; settings: OVCAR-4, 48 h, read-out: GI; outline: as §2
[25] = Growth inhibition of human OVCAR5 cells at 10 uM after 48 hrs by sulforhodamine B assay; settings: OVCAR-5, 48 h, read-out: GI; outline: as §2
[26] = Growth inhibition of human OVCAR8 cells at 10 uM after 48 hrs by sulforhodamine B assay; settings: OVCAR-8, 48 h, read-out: GI; outline: as §2
[27] = Growth inhibition of human NCI-ADR-RES cells at 10 uM after 48 hrs by sulforhodamine B assay; settings: read-out: GI; outline: as §2
[28] = Growth inhibition of human SKOV3 cells at 10 uM after 48 hrs by sulforhodamine B assay; settings: SK-OV-3, 48 h, read-out: GI; outline: as §2
[29] = test system: A498; assay: Growth inhibition of human A498 cells at 10 uM after 48 hrs by sulforhodamine B assay; settings: A498, 48 h, read-out: GI; outline: as §2
[30] = Growth inhibition of human Caki1 cells at 10 uM after 48 hrs by sulforhodamine B assay; settings: CAKI-1, 48 h, read-out: GI; outline: as §2
[31] = Growth inhibition of human RXF393 cells at 10 uM after 48 hrs by sulforhodamine B assay; settings: RXF 393, 48 h, read-out: GI; outline: as §2
[32] = test system: SN12C; assay: Growth inhibition of human SN12C cells at 10 uM after 48 hrs by sulforhodamine B assay; settings: read-out: GI; outline: as §2
[33] = Growth inhibition of human DU145 cells at 10 uM after 48 hrs by sulforhodamine B assay; settings: DU-145, 48 h, read-out: GI; outline: as §2
[34] = test system: MCF7; assay: Growth inhibition of human MCF7 cells at 10 uM after 48 hrs by sulforhodamine B assay; settings: MCF7, 48 h, read-out: GI; outline: as §2

SMILES | inhibition of growth at 10 µM [1] [%] | inhibition of growth at 10 µM [2] [%] | inhibition of growth at 10 µM [3] [%] | inhibition of growth at 10 µM [4] [%] | inhibition of growth at 10 µM [5] [%] | inhibition of growth at 10 µM [6] [%] | inhibition of growth at 10 µM [7] [%] | inhibition of growth at 10 µM [8] [%] | inhibition of growth at 10 µM [9] [%] | inhibition of growth at 10 µM [10] [%] | inhibition of growth at 10 µM [11] [%] | inhibition of growth at 10 µM [12] [%] | inhibition of growth at 10 µM [13] [%] | inhibition of growth at 10 µM [14] [%] | inhibition of growth at 10 µM [15] [%] | inhibition of growth at 10 µM [16] [%] | inhibition of growth at 10 µM [17] [%] | inhibition of growth at 10 µM [18] [%] | inhibition of growth at 10 µM [19] [%] | inhibition of growth at 10 µM [20] [%] | other results
COc1ccc(Cc2nnc(Nc3cccc(C(F)(F)F)c3)c3ccccc23)cc1 | 56 | 46 | 49 | 87 | 52 | 63 | 42 | < 30 | < 30 | 31 | 56 | 49 | < 30 | 38 | 36 | 45 | < 30 | 44 | < 30 | < 30 | inhibition of growth at 10 µM [21]: < 30%; inhibition of growth at 10 µM [22]: < 30%; inhibition of growth at 10 µM [23]: 37%; inhibition of growth at 10 µM [24]: 31%; inhibition of growth at 10 µM [25]: < 30%; inhibition of growth at 10 µM [26]: 35%; inhibition of growth at 10 µM [27]: 40%; inhibition of growth at 10 µM [28]: < 30%; inhibition of growth at 10 µM [29]: 40%; inhibition of growth at 10 µM [30]: 32%; inhibition of growth at 10 µM [31]: 34%; inhibition of growth at 10 µM [32]: 46%; inhibition of growth at 10 µM [33]: < 30%; inhibition of growth at 10 µM [34]: 35%
COc1ccc(Cc2nnc(Nc3ccc(NC(=O)Nc4ccccc4Cl)cc3)c3ccccc23)cc1 | 52 | < 30 | < 30 | 33 | < 30 | < 30 | < 30 | < 30 | < 30 | < 30 | < 30 | < 30 | < 30 | < 30 | < 30 | < 30 | < 30 | < 30 | < 30 | < 30 | inhibition of growth at 10 µM [21]: < 30%; inhibition of growth at 10 µM [22]: < 30%; inhibition of growth at 10 µM [23]: < 30%; inhibition of growth at 10 µM [24]: < 30%; inhibition of growth at 10 µM [25]: < 30%; inhibition of growth at 10 µM [26]: < 30%; inhibition of growth at 10 µM [27]: < 30%; inhibition of growth at 10 µM [28]: < 30%; inhibition of growth at 10 µM [29]: 44%; inhibition of growth at 10 µM [30]: < 30%; inhibition of growth at 10 µM [31]: 48%; inhibition of growth at 10 µM [32]: < 30%; inhibition of growth at 10 µM [33]: < 30%; inhibition of growth at 10 µM [34]: 32%
